S100A4 inh HTS = blocks human S100A4 binding to myosin IIA peptide | 0.14% of 360,000 active | inhibition, % at 10.7 µM | S100A4/TAMRA-MyoIIA peptide fluorescence polarization | P26447;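 active = mean inhibition of at least 70% across replicates, with every replicate also reaching that level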
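Compound dosing: one dose per compound; test system: human S100A4 monomer with TAMRA-labelled myosin IIA peptide; probe or stimulus: TAMRA-labelled myosin IIA heavy-chain peptide probe, 5 nM; medium: HEPES buffer with Ca2+, pH 7.2; schedule: 5 min incubation before reading; benchmarks: neutral control DMSO, positive control TFP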
FGF22 binding = binders of recombinant human FGF22 by thermal shift; activity (Tm shift, normalised), % at 9.99 µM; SYPRO orange fluorescence; percent of sucrose octasulfate shift, DMSO zero; Q9HCT0; 1.5% of 340,000 active;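 active = mean Tm shift, scaled 0 neutral to 100 positive control, at about 1.3% or above, every replicate too, limit read from the data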
E-selectin induc = induces E-selectin expression in human endothelial cells | HUVEC E-selectin immunofluorescence imaging; normalized: neutral wells 0, TNF-alpha wells 100 | activation, % at 7.58 µM | 0.37% of 260,000 active | AID 686992;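 active = mean E-selectin-positive cell signal at least 10% of the positive control, reached in at least 60% of replicates, without over 20% cell loss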
Target sequence (P16581 whole entry, looked up): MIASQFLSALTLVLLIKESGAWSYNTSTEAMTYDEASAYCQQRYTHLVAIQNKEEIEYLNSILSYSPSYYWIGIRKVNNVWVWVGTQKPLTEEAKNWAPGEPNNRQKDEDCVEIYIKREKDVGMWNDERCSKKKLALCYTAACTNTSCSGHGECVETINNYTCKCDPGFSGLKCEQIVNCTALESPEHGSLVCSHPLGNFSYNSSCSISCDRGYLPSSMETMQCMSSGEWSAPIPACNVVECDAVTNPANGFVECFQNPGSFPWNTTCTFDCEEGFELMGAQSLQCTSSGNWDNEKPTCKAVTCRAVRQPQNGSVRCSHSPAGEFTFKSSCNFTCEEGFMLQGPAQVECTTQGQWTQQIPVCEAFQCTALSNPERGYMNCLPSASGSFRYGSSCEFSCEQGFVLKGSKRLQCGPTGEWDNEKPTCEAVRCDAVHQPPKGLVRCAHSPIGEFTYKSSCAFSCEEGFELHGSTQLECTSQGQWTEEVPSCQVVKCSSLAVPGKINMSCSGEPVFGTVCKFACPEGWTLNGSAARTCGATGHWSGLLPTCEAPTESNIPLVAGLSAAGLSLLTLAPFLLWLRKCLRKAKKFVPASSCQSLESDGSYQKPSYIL
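Test system: HUVEC | Signal: Immunofluorescence imaging | Read-out: Percent E-selectin-positive cells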
F508del corr = CFTR F508del correction in bronchial cells | 0.36% of 350,000 active | AID 720511 | CFBE cells, YFP halide quenching; stimulated with forskolin plus potentiator P3; % fluorescence drop versus neutral controls | activity (quench increase), % at 7.58 µM;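 active = mean added fluorescence quench of at least 8% versus neutral control, with both replicates also reaching 8%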;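 also: cells transiently co-express mutant CFTR-F508del with the halide-sensitive YFP; corrector assay measuring rescue of mutant channel to the surface after 24 h compound exposure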
HIV Env fusion = HIV envelope-mediated fusion inhibition. HeLa-JRFL Env/CEM21 cell fusion, luciferase. inhibition, % at 12.3 µM. 1.1% of 360,000 active. AID 651610;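 active = mean replicate inhibition score of at least 50 and every replicate individually at or above 50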;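 also: 0% = plate neutral controls and 100% = maraviroc near 300 nM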
Active calls of the source: *; [ ] = remark or other dose. Shown are actives, neighbours in structure and some others; about 2.7% of the full set was active somewhere.

Cc1ccc(C)c(NS(=O)(=O)c2cc(C(=O)Nc3ccccc3-c3ccccc3)ccc2C)c1 was read as HIV Env fusion 71.4*.
Screening O=C(Nc1cccc(S(=O)(=O)N2CCCCCC2)c1)c1cncc(Br)c1 returned S100A4 inh HTS 9.5, FGF22 binding 0.2, E-selectin induc -0.1, F508del corr -0.6 and HIV Env fusion 55.7*.
Screening CCC(C)n1nccc1NC(=O)C(C)Cl (stereo not given) returned S100A4 inh HTS 5.9, FGF22 binding 43.4*, E-selectin induc 1.4, F508del corr -4.4 and HIV Env fusion 11.3.
Cc1cccc2cc(C#N)c(NCCNC(=O)NC3CCCCC3)nc12 was read as HIV Env fusion 9.1.
COc1ccc(C2c3ccc4ccccc4c3Oc3ncn(CCCO)c(=N)c32)cc1OC (stereo not given) was read as S100A4 inh HTS -4.5, FGF22 binding -0.2, E-selectin induc 0.2, F508del corr 15.0* and HIV Env fusion -3.1.
CCCCn1nc2cc(C(=O)NCc3cc(C(F)(F)F)cc(C(F)(F)F)c3)ccc2c1OC was read as S100A4 inh HTS 0.0, FGF22 binding 0.0, E-selectin induc 0.9, F508del corr 3.2 and HIV Env fusion 62.9*.
For CCOc1ccc(-c2cc(N)n(S(=O)(=O)c3cccc4nsnc34)n2)cc1 the results were S100A4 inh HTS 1.2, FGF22 binding -0.1, E-selectin induc 1.0, F508del corr -0.3 and HIV Env fusion 63.8*.
`COc1ccc(C(=O)CCC(=O)NCCc2c[nH]c3ccccc23)cc1OC` gave S100A4 inh HTS -0.4, FGF22 binding 0.2, E-selectin induc 0.0, F508del corr -1.9 and HIV Env fusion 3.4.
`CCOC(=O)[C@]12CCCC=C1N(Cc1ccccc1)C(=O)[C@H](CC(=O)NCCCCc1ccccc1)C2` gave S100A4 inh HTS 2.0, FGF22 binding -0.1, E-selectin induc 0.1, F508del corr 1.1 and HIV Env fusion -240.7.
COc1ccc(S(=O)(=O)Nc2cccc3c2O[C@@H](CN(C)C(=O)Nc2ccc4c(c2)OCO4)[C@H](C)CN([C@@H](C)CO)C3=O)cc1 was read as S100A4 inh HTS 1.3, FGF22 binding 0.3, E-selectin induc 0.0, F508del corr -0.7 and HIV Env fusion -6.2[16.7 µM].
For Cc1ccc(-c2nnc(SCC(=O)NC3CCCC3)n2N)cc1 the results were S100A4 inh HTS 2.0, FGF22 binding 44.1*, E-selectin induc -0.3, F508del corr 4.1 and HIV Env fusion 29.9.
CC(=O)c1ccc(N2CCc3ccccc3C2)c([N+](=O)[O-])c1 was read as S100A4 inh HTS -1.8, FGF22 binding -0.1, E-selectin induc 70.0*, F508del corr 0.2 and HIV Env fusion -16.1.
CCOC(=O)C1=C(CP(=O)(c2ccccc2)c2ccccc2)NC(=O)NC1c1ccc(OC)cc1 (stereo not given) was read as E-selectin induc -0.3 and HIV Env fusion -20.3.
For C[C@@H]1CN([C@H](C)CO)C(=O)c2cc(NS(C)(=O)=O)ccc2O[C@@H]1CN(C)C(=O)Nc1ccccc1 the results were S100A4 inh HTS -5.1, FGF22 binding 0.0, E-selectin induc 81.7* and F508del corr -0.5.
`C=CCn1c(SCc2c(C)noc2C)nc2sc(C)c(C)c2c1=O` gave HIV Env fusion 67.8*.
O=C(C[C@H]1C[C@H]2c3cc(NC(=O)C4CCOCC4)ccc3O[C@H]2[C@H](CO)O1)NCc1ccccn1 was read as S100A4 inh HTS 4.8, FGF22 binding -0.3, E-selectin induc -0.2, F508del corr 1.9 and HIV Env fusion -13.3[16.7 µM].
Screening COc1ccc(CC(N)c2csc(NC(=O)Nc3ccccc3Cc3ccccc3)n2)cc1 (stereo not given) returned S100A4 inh HTS 6.2, FGF22 binding 0.1, E-selectin induc -0.2, F508del corr 1.7 and HIV Env fusion 98.5*.
`CO[C@@H]1CN(C)C(=O)c2ccc(NC(C)=O)cc2OC[C@H](C)N(C(=O)c2ccncc2)C[C@H]1C` gave S100A4 inh HTS 1.2, FGF22 binding -0.5, E-selectin induc -0.3 and F508del corr 3.0.
`Cc1nnc(NC(=O)c2ccc(F)c(S(=O)(=O)N3CCOCC3)c2)s1` gave S100A4 inh HTS -0.8, FGF22 binding 43.1*, E-selectin induc -0.2, F508del corr -4.4 and HIV Env fusion -13.2.
